One may read the IC50 as the point on the concentration scale where inhibition reaches its midpoint. The term inhibition denotes the percentage by which the read-out fell short of the control. A lower inhibition goes with a response near the control.

The source made the active and inactive calls. No cut-off for these calls is given here. Some results are limits rather than exact numbers.

From ChEMBL document CHEMBL2311413, “N-cinnamoylated chloroquine analogues as dual-stage antimalarial leads” (J Med Chem, 2013) come the findings set out here.

Data set [1] deals with Plasmodium berghei. In words: Antiplasmodial activity against Plasmodium berghei liver stage form transfected in human Huh-7 cells assessed as cell viability after 48 hrs by luciferase reporter gene assay. The class given is functional, organism-based. As to conditions: Huh-7, 48 h. In general terms: A reporter such as luciferase makes a cellular process visible.
Data set [2] has as its system Plasmodium falciparum. In words: Antiplasmodial activity against CQ-resistant Plasmodium falciparum W2 blood stage form after 48 hrs by FACSort cytometry. As to conditions: W2, 48 h. It is filed as functional, organism-based.
The test system of data set [3] is Plasmodium falciparum. Description: Antiplasmodial activity against CQ-resistant Plasmodium falciparum 3D7 blood stage form after 48 hrs by FACSort cytometry. It is filed as functional, organism-based. As to conditions: 3D7, 48 h.
Data set [4] can be described thus: Inhibition of beta-hematin formation at 0.1 to 1 mM after 48 hrs relative to control. The class given is functional. The gist of the method: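 Compounds in DMSO, 0.1−1 mM, added in triplicate to hemin chloride in DMSO (5.2 mg/mL). Formation started with 0.2 M acetate buffer pH 4.4, then 37 °C for 48 h. After centrifugation, pellet washed four times with DMSO and dissolved in 0.2 M NaOH, diluted 1:6 in 0.1 M NaOH, absorbance at 405 nm. Water and DMSO as negative controls.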

In data set [5] the test system is Huh-7. In words: Cytotoxicity against human HuH7 cells assessed as cell viability by AlamarBlue assay. The class given is cell-based. The gist of the method:
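Huh-7 human hepatoma cells grown in RPMI 1640 with 10% FCS, nonessential amino acids, glutamine and 10 mM HEPES pH 7, 37 °C, 5% CO2; 1.2 × 10^4 cells/well seeded the day before. Compound added ~1 h before P. berghei sporozoite infection and renewed at 24 h. Viability read by AlamarBlue per manufacturer's protocol at 48 h post-infection.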
(In general: The colour change of resazurin is a common sign of viable cells or microbes.)

In data set [6] the test system is Plasmodium berghei. In words: Antimalarial activity against Plasmodium berghei infected in Swiss Webster mouse assessed as increase in survival time at 30 mg/kg, ip bid administered for 4 days by Giemsa staining method relative to untreated control. The class given is functional. The gist of the method:
(§1)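 Female Swiss Webster mice (n = 5) infected ip with 10^6 P. berghei-infected erythrocytes. Dosing began 2 h later by ip injection twice daily for 4 days; chloroquine control at 3, 10, 30 mg/kg ip twice daily. Mice checked daily for toxicity and parasitemia (Giemsa-stained blood smears). Survival after treatment start compared with untreated controls.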

The subject of data set [7] is Mus musculus. Description: Toxicity in Plasmodium berghei infected Swiss Webster mouse at 10 to 100 mg/kg, ip bid administered for 4 days by Giemsa staining method. It is filed as organism-based. As to conditions: in vivo, 96 h. Set-up: dose 10-100 mg/kg, route intraperitoneal. The gist of the method:
(§2)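 Female Swiss Webster mice (n = 5) infected ip with 10^6 P. berghei-infected erythrocytes. Treatment began 2 h later: ip 10, 30 or 100 mg/kg twice daily for 4 days. Chloroquine control at 3, 10 and 30 mg/kg ip twice daily. Daily checks for toxicity and for parasitemia on Giemsa-stained blood smears; survival followed over time.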

Data set [8] deals with Plasmodium berghei. In words: Antimalarial activity against Plasmodium berghei infected in Swiss Webster mouse assessed as increase in survival time at 10 mg/kg, ip bid administered for 4 days by Giemsa staining method relative to untreated control. The class given is functional. The gist of the method:
as §1

Data set [9] concerns Plasmodium berghei. In words: Antimalarial activity against Plasmodium berghei infected in Swiss Webster mouse assessed as increase in survival time at 100 mg/kg, ip bid administered for 4 days by Giemsa staining method relative to untreated control. It is filed as functional. As to conditions: route intraperitoneal. The gist of the method:
as §1

In data set [10] the test system is Mus musculus. In words: Toxicity in Plasmodium berghei infected Swiss Webster mouse at 100 mg/kg, ip bid administered for 4 days by Giemsa staining method. It is filed as organism-based. Set-up: dose 100 mg/kg, route intraperitoneal. As to conditions: in vivo, 96 h. An outline of the steps: as §2

Turning to `COc1ccc(/C=C/C(=O)NCCCCCNc2ccnc3cc(Cl)ccc23)cc1`, the concentration for half-maximal inhibition (IC50) came to 2270 nM in data set [1] and 50.3 nM in data set [2].

Turning to `O=C(/C=C/c1cccc(F)c1)NCCCCNc1ccnc2cc(Cl)ccc12`, the IC50 in [3] came to 50.9 nM; in data set [1], 1130 nM; in [2], 34.1 nM. The inhibition in data set [4] was found to be 50%.

Take `COc1ccc(/C=C/C(=O)NCCCCNc2ccnc3cc(Cl)ccc23)cc1OC`: the IC50 came out at 4050 nM in data set [1] and 111 nM in data set [2]. In data set [5], the Activity result is given as “Non-toxic”.

Consider `O=C(/C=C/c1cccc([N+](=O)[O-])c1)NCCCNc1ccnc2cc(Cl)ccc12`, for which the figures for the 50% inhibitory concentration (IC50) in data set [3] and in [2] were 52.7 nM and 50.3 nM, respectively. The compound further yielded an inhibition in data set [4] of 50%.

Turning to `O=C(/C=C/c1ccc(Cl)cc1)NCCCNc1ccnc2cc(Cl)ccc12`, the IC50 came out at 46.5 nM in data set [3] and 41.6 nM in data set [2]. In data set [4], this compound returned an inhibition of 50%.

In the case of `COc1ccc(/C=C/C(=O)NCCCCNc2ccnc3cc(Cl)ccc23)cc1`, the outcome in [6] and in data set [8] was inactive. The results for the 50% inhibitory concentration (IC50) in data set [3], in data set [1] and in data set [2] were 30.6 nM, 2860 nM and 20 nM, respectively. Further, the inhibition in data set [4] amounted to 50%. In addition, the Activity entry in data set [7] and in [5] was “Non-toxic” in each case. For the same compound, the Survival in data set [9] stood at 2 days.

Turning to `COc1ccc(/C=C/C(=O)OCCCCNc2ccnc3cc(Cl)ccc23)cc1`, the inhibition in data set [4] worked out at 50%. The IC50 in data set [1] was found to be 6470 nM; in data set [2], 122 nM.

As to `O=C(/C=C/c1ccc(Br)cc1)NCCCNc1ccnc2cc(Cl)ccc12`, the IC50 in data set [3] worked out at 50 nM; in data set [2], 38.2 nM.

As for `CC(C)c1ccc(/C=C/C(=O)NCCCCCNc2ccnc3cc(Cl)ccc23)cc1`, the inhibition in [4] was found to be 50%. Inhibition in data set [2] was half-maximal at 31.5 nM (IC50).

As for `CC(C)c1ccc(/C=C/C(=O)NCCCNc2ccnc3cc(Cl)ccc23)cc1`, the half-inhibitory concentration (IC50) in data set [3] worked out at 50.3 nM; in data set [2], 38 nM.

As to `O=C(/C=C/c1ccc(F)cc1)NCCCNc1ccnc2cc(Cl)ccc12`, the IC50 came out at 47.7 nM in data set [3] and 46.7 nM in data set [2].

With `COc1cc(NC(C)CCCN)c2ncccc2c1` (stereo not drawn) [PRIMAQUINE], the IC50 in [1] stood at 7500 nM.

`O=C(/C=C/c1cccc([N+](=O)[O-])c1)NCCCCNc1ccnc2cc(Cl)ccc12`: the IC50 in data set [3] worked out at 42.1 nM; in data set [2], 26.2 nM.

`CN(C)c1ccc(/C=C/C(=O)NCCCCNc2ccnc3cc(Cl)ccc23)cc1` gave an inhibition in [4] of 50%. Also, the concentration for half-maximal inhibition (IC50) in data set [2] turned out to be 25.8 nM.

Turning to `O=C(/C=C/c1cccc(F)c1)NCCCNc1ccnc2cc(Cl)ccc12`, the IC50 was 138 nM in data set [3] and 73.3 nM in data set [2].

For `O=C(/C=C/c1ccccc1[N+](=O)[O-])NCCCCNc1ccnc2cc(Cl)ccc12`, the IC50 in data set [3] turned out to be 56.9 nM; in data set [1] it was 1090 nM; in data set [2], 38.3 nM. The compound further yielded an inhibition in [4] of 50%.

With `Cc1ccc(/C=C/C(=O)NCCCNc2ccnc3cc(Cl)ccc23)cc1`, the half-maximal inhibitory concentration (IC50) turned out to be 55.9 nM in data set [3] and 47.4 nM in data set [2].

For the compound `O=C(/C=C/c1ccc(F)cc1)NCCCCNc1ccnc2cc(Cl)ccc12`, the IC50 worked out at 39.9 nM in data set [3], 1420 nM in data set [1] and 19.7 nM in [2]. This compound also gave an inhibition in [4] of 50%.

Regarding `O=C(/C=C/c1ccccc1)NCCCCNc1ccnc2cc(Cl)ccc12`, the figures for the 50% inhibitory concentration (IC50) in data set [3], in [1] and in data set [2] were 62.9 nM, 1060 nM and 46.6 nM, respectively.

On to `O=C(/C=C/c1ccccc1[N+](=O)[O-])NCCCNc1ccnc2cc(Cl)ccc12`, for which the values for the concentration for half-maximal inhibition (IC50) in data set [3] and in data set [2] were 64.2 nM and 52.1 nM, respectively. The same compound returned an inhibition in data set [4] of 50%.

Take `O=C(/C=C/c1ccc([N+](=O)[O-])cc1)NCCCNc1ccnc2cc(Cl)ccc12`: the IC50 in data set [3] turned out to be 52.5 nM; in data set [2], 23.7 nM. The same compound returned an inhibition in data set [4] of 50%.

Consider `CC(C)c1ccc(/C=C/C(=O)NCCCCN2CCOCC2)cc1`, for which the IC50 in data set [1] and in [2] was more than 10000 nM each time.

Turning to `O=C(/C=C/c1ccc([N+](=O)[O-])cc1)NCCCCNc1ccnc2cc(Cl)ccc12`, the IC50 in [3] was 48.9 nM; in data set [2] it was 23.5 nM. For the same compound, in data set [4], the inhibition was more than 75%.

For the compound `COc1ccc(/C=C/C(=O)NCCCCNc2ccncc2)cc1`, the IC50 in data set [1] and in data set [2] was more than 10000 nM in each case.

`O=C(/C=C/c1ccc(Cl)cc1)NCCCCNc1ccnc2cc(Cl)ccc12`: the Survival in data set [6] (route intraperitoneal) and in [8] (route intraperitoneal) was 2 days each time. The IC50 in [3] was 26.2 nM; in [1], 1440 nM; in [2] it was 11.6 nM. Moreover, the inhibition in data set [4] is 50%. Further, the Activity result in [10] is on record as “Toxic”.

Turning to `CC(C)c1ccc(/C=C/C(=O)NCCCCNc2ccnc3cc(Cl)ccc23)cc1`, the outcome in data set [6] and in [8] was inactive. Further, the figures for the 50% inhibitory concentration (IC50) in data set [3], in data set [1] and in data set [2] were 15.6 nM, 2500 nM and 11 nM, respectively. Besides, the inhibition in [4] amounted to 50%. Moreover, the Activity result in data set [10] is “Toxic”.

Compound `CCN(CC)CCCC(C)Nc1ccnc2cc(Cl)ccc12` (stereo not drawn) [CHLOROQUINE] registered an inhibition in [4] of more than 75%. The half-maximal inhibitory concentration (IC50) in [1] stood at 15900 nM.

As for `COc1ccc(/C=C/C(=O)NCCCNc2ccnc3cc(Cl)ccc23)cc1`, the half-inhibitory concentration (IC50) is 49.5 nM in data set [3], 4020 nM in [1] and 55.1 nM in data set [2].

In the case of `Nc1ccc(/C=C/C(=O)NCCCNc2ccnc3cc(Cl)ccc23)cc1`, the IC50 in data set [3] is 135 nM; in data set [2], 79.8 nM.

Take `O=C(/C=C/c1ccccc1)NCCCNc1ccnc2cc(Cl)ccc12`: the results for the IC50 in data set [3] and in data set [2] were 141 nM and 74.8 nM, respectively.

Regarding `CC(C)c1ccc(/C=C/C(=O)NCCCCNc2ccnc3ccccc23)cc1`, the concentration for half-maximal inhibition (IC50) in data set [2] came out at 115 nM.

As for `Cc1ccc(/C=C/C(=O)NCCCCNc2ccnc3cc(Cl)ccc23)cc1`, the half-maximal inhibitory concentration (IC50) was 24.2 nM in [3], 2360 nM in [1] and 16.9 nM in data set [2].

On to `Nc1ccc(/C=C/C(=O)NCCCCNc2ccnc3cc(Cl)ccc23)cc1`, for which the IC50 was 78.1 nM in data set [3] and 58.8 nM in [2].

On to `O=C(/C=C/c1ccc(Cl)cc1)NCCCCCNc1ccnc2cc(Cl)ccc12`, for which the concentration for half-maximal inhibition (IC50) in data set [1] was determined as 1620 nM; in data set [2] it was 25.1 nM.

`C[C@@H]1CC[C@H]2[C@@H](C)C(=O)O[C@@H]3O[C@@]4(C)CC[C@@H]1[C@]32OO4` [ARTEMISININ]: the half-inhibitory concentration (IC50) in data set [3] stood at 23.5 nM; in data set [2] it was 9.5 nM. This compound registered an inhibition in data set [4] of less than 50%.

Regarding `COc1ccc(/C=C/C(=O)NCCCC(C)Nc2cc(OC)cc3cccnc23)cc1` (stereo not drawn), the figures for the half-maximal inhibitory concentration (IC50) in data set [1] and in data set [2] were 2350 nM and more than 10000 nM, respectively.

Turning to `O=C(/C=C/c1ccc(Br)cc1)NCCCCNc1ccnc2cc(Cl)ccc12`, the half-inhibitory concentration (IC50) was 28.8 nM in data set [3], 2280 nM in data set [1] and 18.2 nM in data set [2]. Also, the inhibition in [4] was more than 75%.
